Measurements: ChEMBL document CHEMBL3751737, “Synthesis, antibacterial and cytotoxic activities of new biflorin-based hydrazones and oximes” (2016)
Values after ≈ are worked out from the molar mass of the structure shown. Active and inactive are the calls of the source. The rule behind the calls is not given here.

Assays:
Format in all cases: functional
[1] = test system: Escherichia coli; assay: Antibacterial activity against Escherichia coli 27 after 24 hrs by broth microdilution method
How it was run: (§1)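 Broth microdilution in BHI following CLSI M100-S16. Strains were activated in BHI for 24 h at 35 ± 2 °C, adjusted to 0.5 McFarland, and diluted to a final inoculum of 5 x 10^5 CFU/mL. Samples were dissolved in water/DMSO and tested at final 512-8 µg/mL, in triplicate. Plates were incubated 24 h at 35 ± 2 °C, then 0.01% resazurin was added. MIC was the lowest concentration preventing the visual blue-to-red change. Amikacin, gentamicin and neomycin served as positive controls.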

[2] = test system: Enterococcus faecalis; assay: Antibacterial activity against Enterococcus faecalis ATCC 4083 after 24 hrs by broth microdilution method; how it was run: as §1
[3] = test system: Staphylococcus aureus; assay: Antibacterial activity against Staphylococcus aureus ATCC 25923 after 24 hrs by broth microdilution method; how it was run: as §1
[4] = test system: Proteus vulgaris; assay: Antibacterial activity against Proteus vulgaris ATCC 13315 after 24 hrs by broth microdilution method; how it was run: as §1
[5] = test system: Staphylococcus aureus; assay: Antibacterial activity against Staphylococcus aureus 358 after 24 hrs by broth microdilution method; how it was run: as §1
[6] = test system: Escherichia coli; assay: Antibacterial activity against Escherichia coli ATCC 10536 after 24 hrs by broth microdilution method; how it was run: as §1
[7] = test system: SF-295; assay: (§2) Cytotoxicity against human SF295 cells assessed as growth inhibition at 5 ug/ml after 72 hrs by MTT assay
How it was run: (§3)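 Cells were grown in RPMI 1640 with 10% FBS and 1% antibiotic at 37 °C under 5% CO2, and seeded at 0.1 x 10^6 cells/mL. Samples were dissolved in DMSO and tested at 5 µg/mL for 72 h. MTT was added for 3 h, the precipitate was dissolved in DMSO, and absorbance was read at 595 nm. Potential was rated on an intensity scale.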

[8] = test system: HCT-116; assay: (§4) Cytotoxicity against human HCT116 cells assessed as growth inhibition at 5 ug/ml after 72 hrs by MTT assay
How it was run: (§5)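 Cells were maintained in RPMI 1640 with 10% FBS and 1% antibiotic at 37 °C under 5% CO2. Samples were dissolved in DMSO and tested at a single 5 µg/mL for 72 h. Viability was read by MTT: 3 h incubation, formazan dissolved in DMSO, absorbance at 595 nm. Results were graded on an intensity scale.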

[9] = test system: OVCAR-8; assay: (§6) Cytotoxicity against human OVCAR8 cells assessed as growth inhibition at 5 ug/ml after 72 hrs by MTT assay; how it was run: as §3
[10] = as §2; conditions: SF-295, 72 h, read-out: GI; how it was run: as §3
[11] = test system: Klebsiella pneumoniae; assay: Antibacterial activity against Klebsiella pneumoniae ATCC 10031 after 24 hrs by broth microdilution method; conditions: ATCC 10031, 24 h
[12] = test system: Escherichia coli; assay: Antibacterial activity against Escherichia coli ATCC 25922 after 24 hrs by broth microdilution method; conditions: ATCC 25922, 24 h
[13] = test system: Vibrio cholerae; assay: Antibacterial activity against Vibrio cholerae ATCC 15748 after 24 hrs by broth microdilution method; conditions: ATCC 15748, 24 h
[14] = as §4; conditions: HCT-116, 72 h, read-out: GI; how it was run: as §5
[15] = test system: Staphylococcus aureus; assay: Antibacterial activity against Staphylococcus aureus ATCC 12624 after 24 hrs by broth microdilution method; conditions: ATCC 12624, 24 h
[16] = test system: Listeria monocytogenes; assay: Antibacterial activity against Listeria monocytogenes ATCC 19117 after 24 hrs by broth microdilution method; conditions: ATCC 19117, 24 h
[17] = test system: Bacillus cereus; assay: Antibacterial activity against Bacillus cereus ATCC 33018 after 24 hrs by broth microdilution method; conditions: ATCC 33018, 24 h
[18] = test system: Pseudomonas aeruginosa; assay: Antibacterial activity against Pseudomonas aeruginosa ATCC 15442 after 24 hrs by broth microdilution method; conditions: ATCC 15442, 24 h
[19] = test system: Aeromonas caviae; assay: Antibacterial activity against Aeromonas caviae ATCC 15468 after 24 hrs by broth microdilution method; conditions: ATCC 15468, 24 h
[20] = as §6; conditions: OVCAR-8, 72 h, read-out: GI; how it was run: as §3
[21] = test system: Shigella flexneri; assay: Antibacterial activity against Shigella flexneri ATCC 12022 after 24 hrs by broth microdilution method; conditions: ATCC 12022, 24 h
[22] = test system: Staphylococcus aureus; assay: Antibacterial activity against Staphylococcus aureus ATCC 12692 after 24 hrs by broth microdilution method; conditions: ATCC 12692, 24 h
[23] = test system: Staphylococcus aureus; assay: Antibacterial activity against Staphylococcus aureus ATCC 6538 after 24 hrs by broth microdilution method; conditions: ATCC 6538, 24 h
[24] = Staphylococcus aureus, 358, 24 h

Compound	MIC ([1]; Escherichia coli, 27, 24 h) [µg/mL]	growth inhibition (GI) [7]	growth inhibition (GI) [8]	growth inhibition (GI) [9]	MIC ([2]; ATCC 4083, 24 h) [µg/mL]	MIC ([3]; ATCC 25923, 24 h) [µg/mL]	MIC ([4]; ATCC 13315, 24 h) [µg/mL]	MIC [5, 24] [µg/mL]	MIC ([6]; ATCC 10536, 24 h) [µg/mL]	other results
GENTAMICIN										MIC [1]: 512 µg/mL; MIC [2]: 32 µg/mL; MIC [3]: 32 µg/mL; MIC [4]: 64 µg/mL; MIC [5]: 8 µg/mL; MIC [6]: 128 µg/mL
CC(C)=CCCC1=COC2=C(C)C(=O)/C(=N\O)c3c(C)ccc1c32	512 (≈ 1580 µM)	inactive	inactive	inactive	256 (≈ 792 µM)	256 (≈ 792 µM)	512 (≈ 1580 µM)	≥ 1020	≥ 1020	
CCO/N=C1\C(=O)C(C)=C2OC=C(CCC=C(C)C)c3ccc(C)c1c32	128 (≈ 364 µM)	inactive	inactive	inactive	16 (≈ 45.5 µM)	32 (≈ 91.1 µM)	512 (≈ 1460 µM)	64 (≈ 182 µM)	512 (≈ 1460 µM)	
NCC[C@H](O)C(=O)N[C@@H]1C[C@H](N)[C@@H](O[C@H]2O[C@H](CN)[C@@H](O)[C@H](O)[C@H]2O)[C@H](O)[C@H]1O[C@H]1O[C@H](CO)[C@@H](O)[C@H](N)[C@H]1O [AMIKACIN]	128 (≈ 219 µM)				256 (≈ 437 µM)	256 (≈ 437 µM)	512 (≈ 874 µM)	256 (≈ 437 µM)		
CC(C)=CCCC1=COC2=C(C)C(=O)/C(=N\Nc3ccccc3)c3c(C)ccc1c32	≥ 1020	inactive	inactive	inactive	512 (≈ 1280 µM)	256 (≈ 642 µM)	≥ 1020	≥ 1020	≥ 1020	
CO/N=C1\C(=O)C(C)=C2OC=C(CCC=C(C)C)c3ccc(C)c1c32	128 (≈ 379 µM)	inactive	inactive	inactive	32 (≈ 94.8 µM)	32 (≈ 94.8 µM)	64 (≈ 190 µM)	64 (≈ 190 µM)	≥ 1020	
CC(C)=CCCC1=COC2=C(C)C(=O)/C(=N\Nc3ccc([N+](=O)[O-])cc3[N+](=O)[O-])c3c(C)ccc1c32	≥ 1020	inactive	inactive	inactive	512 (≈ 1050 µM)	512 (≈ 1050 µM)	512 (≈ 1050 µM)	512 (≈ 1050 µM)	512 (≈ 1050 µM)	
NCC1O[C@H](O[C@H]2[C@@H](O)[C@H](O[C@H]3[C@H](O)[C@@H](N)C[C@@H](N)[C@@H]3O[C@H]3O[C@H](CN)[C@@H](O)[C@H](O)[C@H]3N)O[C@@H]2CO)[C@H](N)[C@@H](O)[C@@H]1O (some centres not stated)	128 (≈ 208 µM)				128 (≈ 208 µM)	32 (≈ 52.1 µM)	512 (≈ 833 µM)	32 (≈ 52.1 µM)	512 (≈ 833 µM)	
CC(C)=CCCC1=COC2=C(C)C(=O)C(=O)c3c(C)ccc1c32	256 (≈ 830 µM)				32 (≈ 104 µM)	64 (≈ 208 µM)	16 (≈ 51.9 µM)	128 (≈ 415 µM)	128 (≈ 415 µM)	inhibition of growth at 5 µg/mL [10]: 75%; MIC [11]: ≥ 1020 µg/mL; MIC [12]: ≥ 1020 µg/mL; MIC [13]: ≥ 1020 µg/mL; inhibition of growth at 5 µg/mL [14]: 75%; MIC [15]: ≥ 1020 µg/mL; MIC [16]: ≥ 1020 µg/mL; MIC [17]: ≥ 1020 µg/mL; MIC [18]: ≥ 1020 µg/mL; MIC [19]: ≥ 1020 µg/mL; inhibition of growth at 5 µg/mL [20]: 75%; MIC [21]: ≥ 1020 µg/mL; MIC [22]: ≥ 1020 µg/mL; MIC [23]: ≥ 1020 µg/mL
